Calls of active or inactive are those of the source. The rule behind the calls is not given here.
Tests used:
Acetylcholinesterase = target: T1, Acetylcholinesterase (Rattus norvegicus, UniProt P37136); assay: Inhibition of rat brain AChE using acetylthiocholine iodide as substrate by spectroscopic method
T1 sequence (P37136 whole entry): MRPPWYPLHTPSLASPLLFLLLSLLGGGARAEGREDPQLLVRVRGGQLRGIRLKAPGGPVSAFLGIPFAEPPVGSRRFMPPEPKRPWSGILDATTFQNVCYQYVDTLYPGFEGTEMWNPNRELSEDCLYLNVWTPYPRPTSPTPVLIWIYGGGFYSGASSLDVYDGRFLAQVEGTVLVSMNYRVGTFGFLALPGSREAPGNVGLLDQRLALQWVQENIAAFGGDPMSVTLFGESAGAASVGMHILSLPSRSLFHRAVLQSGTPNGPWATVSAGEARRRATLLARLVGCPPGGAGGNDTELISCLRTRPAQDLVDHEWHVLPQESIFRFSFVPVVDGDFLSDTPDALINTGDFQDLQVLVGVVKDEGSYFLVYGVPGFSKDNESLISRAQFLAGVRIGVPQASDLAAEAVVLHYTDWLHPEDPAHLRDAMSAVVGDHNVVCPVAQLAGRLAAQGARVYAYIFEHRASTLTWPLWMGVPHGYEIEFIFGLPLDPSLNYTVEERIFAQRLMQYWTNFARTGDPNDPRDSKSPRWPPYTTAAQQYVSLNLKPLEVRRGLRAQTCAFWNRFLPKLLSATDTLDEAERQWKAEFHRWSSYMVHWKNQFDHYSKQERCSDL

[1] = Anti-glycosylation activity using BSA assessed as inhibition of AGE formation measured after 30 hrs by fluorescence spectrophotometric method; type: functional
In short: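 Glucose-mediated glycation of protein with fluorescent AGE read-out at 370 nm excitation / 440 nm emission. Test compounds dissolved in DMSO at different concentrations. Aminoguanidine positive control. Run in triplicate.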

[2] = target: T2, Acetylcholinesterase (Rattus norvegicus) (UniProt P37136); assay: Potency index, ratio of donepezil IC50 to compound IC50 for inhibition of rat brain AChE
T2 sequence (whole entry): T1 sequence (P37136 whole entry)

Mus musculus [3] = assay: Reversal of scopolamine-induced memory impairment in Swiss albino mouse assessed as attenuation of scopolamine-induced […] time at 2 to 10 mg/kg, ip administered 30 mins prior to scopolamine challenge measured on day 4 by Morris water maze test; type: functional, organism-based
In short: (§1)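 Swiss albino mice of either sex (20–25 g), five per group. Scopolamine 0.5 mg/kg; agent (2, 5, 10 mg/kg, i.p.) given 30 min before scopolamine ahead of each of the first four trials. Morris water maze: escape latency on days 1–4, time in target quadrant on day 5. Vehicle 10% DMSO. Mean ± SD, two-way ANOVA with Tukey test.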

Mus musculus [4] = assay: Antialzheimer activity in Swiss albino mouse brain assessed as reversal of scopolamine-induced reduction in GSH levels at 5 mg/kg, ip (reference value: 21.3 +/- 0.81); type: functional
In short: (§2)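 Swiss albino mice of either sex (20–25 g), five per group, given scopolamine 0.5 mg/kg with test agent i.p. 30 min before scopolamine. After the water maze protocol, cortex and hippocampus were homogenized in ice-cold phosphate buffer pH 7.4 and spun 14,500 rpm, 15 min, 4 °C. Supernatant used for TBARS (Ohkawa) or reduced GSH (Beutler). Mean ± SD.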

Mus musculus [5] = assay: Antialzheimer activity in Swiss albino mouse brain assessed as reversal of scopolamine-induced […] assessed per mg protein at 5 mg/kg, ip (reference value: 1.25 +/- 0.04 nM/min/mg) by spectrophotometric analysis; type: functional
Mus musculus [6] = assay: Antialzheimer activity in Swiss albino mouse brain assessed as reversal of scopolamine-induced reduction in GSH levels at 10 mg/kg, ip (reference value: 21.3 +/- 0.81); type: functional; in short: as §2
Mus musculus [7] = assay: Antialzheimer activity in Swiss albino mouse brain assessed as reversal of scopolamine-induced […] level at 5 mg/kg, ip (reference value: 26.51 +/- 0.79 nM/mg); type: functional; in short: as §2
Mus musculus [8] = assay: Antialzheimer activity in Swiss albino mouse brain assessed as reversal of scopolamine-induced […] level at 10 mg/kg, ip (reference value: 26.51 +/- 0.79 nM/mg); type: functional; in short: as §2
Mus musculus [9] = assay: Antialzheimer activity in Swiss albino mouse brain assessed as reversal of scopolamine-induced […] assessed per mg protein at 10 mg/kg, ip (reference value: 1.25 +/- 0.04 nM/min/mg) by spectrophotometric analysis; type: functional
[10] = target: T2, Acetylcholinesterase (Rattus norvegicus); assay: Mixed type inhibition of rat brain AChE at 0.01 to 0.1 uM using increasing concentration acetylthiocholine iodide as substrate by Lineweaver-Burk plot analysis
Mus musculus [11] = assay: Reversal of scopolamine-induced memory impairment in Swiss albino mouse assessed as attenuation of scopolamine-induced decreased time spent in target quadrant at 2 to 10 mg/kg, ip administered 30 mins prior to scopolamine challenge measured on day 5 by Morris water maze test
Mus musculus [12] = assay: Reversal of scopolamine-induced memory impairment in Swiss albino mouse assessed as attenuation of scopolamine-induced amnesia at 2 mg/kg, ip administered 30 mins prior to scopolamine challenge measured on day 4 by Morris water maze test; type: functional, organism-based; in short: as §1

COc1ccc(-c2cc(=O)c3ccc(OCCCN4CCC(C)CC4)cc3o2)cc1
IC50 (Acetylcholinesterase): 0.0077 µM | IC50 [1]: 42.6 µM

COc1ccc(-c2cc(=O)c3ccc(OCCCCCCN4CCC(C)CC4)cc3o2)cc1
IC50 (Acetylcholinesterase): 0.0481 µM | IC50 [1]: 57.2 µM

COc1cc(-c2cc(=O)c3ccc(O)cc3o2)cc(OC)c1OC
IC50 (Acetylcholinesterase): 0.0442 µM | IC50 [1]: 51.4 µM

COc1ccc(-c2cc(=O)c3ccc(OCCCN4CCC(C)CC4)cc3o2)cc1OC
IC50 (Acetylcholinesterase): 0.00648 µM | IC50 [1]: 47.7 µM

COc1cc(-c2cc(=O)c3ccc(OCCCN4CCC(C)CC4)cc3o2)cc(OC)c1OC
IC50 (Acetylcholinesterase): 0.00612 µM | IC50 [1]: 41.8 µM

COc1ccc(-c2cc(=O)c3ccc(O)cc3o2)cc1OC
IC50 (Acetylcholinesterase): 0.0373 µM | IC50 [1]: 47.4 µM

COc1ccc(-c2cc(=O)c3ccc(OCCCCN4CCC(C)CC4)cc3o2)cc1
IC50 (Acetylcholinesterase): 0.0135 µM | IC50 [1]: 48.2 µM

COc1ccc(-c2cc(=O)c3ccc(OCCN4CCC(C)CC4)cc3o2)cc1OC
IC50 (Acetylcholinesterase): 0.00677 µM | IC50 [1]: 42.1 µM

COc1ccc(-c2cc(=O)c3ccc(OCCCCCN4CCC(C)CC4)cc3o2)cc1
IC50 (Acetylcholinesterase): 0.0156 µM | IC50 [1]: 55.1 µM

N=C(N)NN [PIMAGEDINE]
IC50 [1]: 40.1 µM

COc1cc(-c2cc(=O)c3ccc(OCCN4CCC(C)CC4)cc3o2)cc(OC)c1OC
IC50 (Acetylcholinesterase): 0.00587 µM | Ratio IC50 [2]: 2 | IC50 [1]: 37.1 µM | Activity (Mus musculus [3]): Active | Activity (Mus musculus [4]): 31.7 nM/mg | Activity (Mus musculus [5]): 0.97 nmol/min/mg | Activity (Mus musculus [6]): 36.8 nM/mg | Activity (Mus musculus [7]): 20.14 nM/mg | Activity (Mus musculus [8]): 17.6 nM/mg | Activity (Mus musculus [9]): 0.85 nmol/min/mg | inhibition [10]: Active | Activity (Mus musculus [11]): Active

COc1cc2c(cc1OC)C(=O)C(CC1CCN(Cc3ccccc3)CC1)C2 (centres undefined)
Activity (Mus musculus [12]): Active

COc1ccc(-c2cc(=O)c3ccc(O)cc3o2)cc1
IC50 (Acetylcholinesterase): 0.035 µM | IC50 [1]: 42 µM

— ChEMBL document CHEMBL4177645, “Exploration of multi-target potential of chromen-4-one based compounds in Alzheimer's disease: Design, synthesis and biological evaluations” (Bioorg Med Chem, 2017)
